Hits are enriched below; roughly 1.8% of the tested compounds scored in any of these assays.
CCR6 antagonist – antagonists of human CCR6 receptor. P51684. CHO-K1 CCR6 PathHunter beta-arrestin, luminescence, CCL20-stimulated. inhibition, % at 20 µM. 340,000 compounds, 0.49% hits. AID 493098;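 active means compounds whose inhibition of the agonist-driven luminescence signal at 20 µM reaches about 50%, limit read from the data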;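 further: cells stimulated with CCL20 at 14 nM final; plate controls were DMSO with CCL20 for no effect and DMSO without agonist for full effect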
APJ antag – blocks the human apelin receptor APJ; CHO-K1 APJ beta-arrestin complementation, luminescence; inhibition, % at 20 µM; 330,000 compounds, 0.32% hits; AID 2521;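 active means inhibition above about 40% at 20 µM, limit read from the data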;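 further: cells challenged with 10 nM apelin-13 agonist together with compound; plate controls were apelin-13 plus DMSO wells for no effect and DMSO wells lacking apelin-13 for full effect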
Beta2AR agonist – agonists of human beta-2 adrenergic receptor inducing internalization; 340,000 compounds, 0.43% hits; AID 504454; P07550; Am2.2-beta2AR cells, FAP receptor internalization, flow cytometry; response, % (no concentration beside the values);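 active means response above a set limit, near 3 SD of response in nonfluorescent compounds, cut at about 42% in these data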
Target sequence (P07550 whole entry, looked up): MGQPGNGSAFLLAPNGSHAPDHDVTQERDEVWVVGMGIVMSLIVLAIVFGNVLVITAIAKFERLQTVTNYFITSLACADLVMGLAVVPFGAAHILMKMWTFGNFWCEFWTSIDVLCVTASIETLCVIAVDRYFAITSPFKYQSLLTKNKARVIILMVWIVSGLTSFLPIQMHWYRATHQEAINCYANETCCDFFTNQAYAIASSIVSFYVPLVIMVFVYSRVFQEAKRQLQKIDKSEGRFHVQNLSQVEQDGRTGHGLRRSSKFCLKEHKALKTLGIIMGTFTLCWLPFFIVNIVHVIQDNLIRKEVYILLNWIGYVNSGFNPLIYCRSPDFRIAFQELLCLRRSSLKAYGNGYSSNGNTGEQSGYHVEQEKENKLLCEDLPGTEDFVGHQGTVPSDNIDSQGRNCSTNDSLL
CXCR6 block – CXCR6 (human) receptor inhibition; CHO-K1 PathHunter CXCR6 beta-arrestin, luminescence; inhibition, % at 20 µM; AID 602244; O00574; 360,000 compounds, 0.36% hits; in the data active means inhibition above about 34%, passing the limit was not always enough;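 further: antagonist mode with CXCL16 agonist at 10 nM final; 0% = 10 nM CXCL16 with DMSO and 100% = unstimulated wells without agonist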
EBI2 antag – EBI2 (human) antagonism; P32249; 360,000 compounds, 0.81% hits; EBI2 beta-arrestin recruitment, luminescence, 7a,25-OHC stimulated; inhibition, % at 5 µM; in the data active means inhibition above about 38%;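 further: enzyme fragment complementation signal reports receptor beta-arrestin coupling in cells; 0% = agonist plus DMSO wells and 100% = wells without agonist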
APJ agonist – activates the human apelin receptor APJ; 330,000 compounds, 0.11% hits; activation, % at 20 µM; CHO-K1 APJ PathHunter beta-arrestin, luminescence; 0% DMSO wells, 100% apelin; AID 2520; P35414;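 active means activation more than six SD over the plate average, tested at 20 µM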;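 further: 0% = DMSO alone and 100% = apelin-13 at 10 nM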
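Material: engineered CHO-K1 APJ arrestin reporter cells; amount: 1000 CHO-K1 reporter cells seeded per well; incubation: compound stimulation 90 min at 25 °C, detection 60 min; signal: luminescent beta-gal fragment complementation, chemiluminescent substrate; read-out basis: APJ agonist activity; controls: DMSO-only wells as negative, 10 nM Apelin-13 as positive control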
* hit, by the source's call; nt = no result given.

SMILES	CCR6 antagonist	APJ antag	Beta2AR agonist	CXCR6 block	EBI2 antag	APJ agonist
O=C(/C=C/c1ccccc1)c1cc(Br)ccc(=O)c1O	59.2*	23.7	13.6	18.8	-2.7	-4.0
O=C(Nc1cccc([N+](=O)[O-])c1)Nc1cccc([N+](=O)[O-])c1	35.8	16.1	-6.3	23.3	8.0	-4.3
COc1cc(/C=C2/CCC/C(=C\c3cc(O)c(OC)c(Cl)c3)C2=O)cc(Cl)c1O	73.8*	37.8	-5.2	26.1	23.8	-8.3
COc1ccc(-c2ccccc2)cc1NC(=O)[C@@H]1O[C@H](CO)[C@H](O)[C@H](O)[C@H]1O	nt	nt	nt	6.8	-1.9	nt
O=C(CNC(=O)c1cccc(-n2cnnn2)c1)Nc1ccc(F)c(F)c1	-3.3	2.2	-10.6	7.6	-12.4	4.9
CC(=O)NC(c1ccc(C)cc1)c1cc([N+](=O)[O-])c2cccnc2c1O (configuration not stated)	nt	5.6	3.8	48.0*	14.4	-3.5
Cc1ccc(C(=O)CNc2ccc(C)cc2C)cc1	78.5*	10.7	8.4	31.1	1.9	-8.6
Oc1ccc(Cl)cc1CNc1ccc(Br)cn1	13.6	-9.3	0.5	-7.2	41.3*	-0.6
Cc1cc(C)cc(CC(=O)N2CCC2(C)C(=O)NS(=O)(=O)c2cccc(F)c2)c1 (configuration not stated)	nt	nt	nt	-7.5	-3.4	nt
CN(/N=C/c1cc(Br)cc(Br)c1O)c1cccc(C(F)(F)F)n1	nt	27.7	1.9	58.5*	-6.0	-2.9
COCC(=O)Nc1ccc2c(c1)[C@@H]1C[C@H](CC(=O)OC)O[C@@H](CO)[C@@H]1O2	nt	nt	nt	-2.6	-1.3	nt
Cc1ccc(Nc2c(-c3ccccn3)nc3cccc(C)n23)cc1	64.2*	23.3	14.7	41.6*	21.9	-9.6
O=C(NC1CCCC1)C(c1ccccc1)n1c(-c2ccc3c(c2)CCO3)nc2ccccc21 (configuration not stated)	nt	nt	nt	nt	-0.4	nt
Oc1c(C(c2ccccn2)N2CCCCC2)cc(Cl)c2cccnc12 (configuration not stated)	63.2*	36.9	26.0	26.1	19.7	-8.4
O=[N+]([O-])c1cc([N+](=O)[O-])c2cccnc2c1Oc1ccccc1O	23.0	nt	50.8*	11.2	5.5	nt
CC[n+]1c(C)sc2c(C)cc(C)cc21	8.6	11.5	5.2	-2.0	0.7	-1.5
C#CCOCCOCCOCCNc1nc(N2CCN(C(=O)CCCCCCCCCCNC(=O)[C@H](CCCCN)n3cc(C[C@@H](C)CC)nn3)CC2)nc(N2CCN(C(=O)CCCCCCCCCCNC(=O)[C@@H]([C@H](C)O)n3cc(C)nn3)CC2)n1	5.7	18.8	76.6*	22.8	-19.9	35.7
CN1CCN(C(c2ccc(Cl)cc2)c2cc(Cl)c3cccnc3c2O)CC1 (configuration not stated)	63.3*	0.8	25.5	10.8	13.7	-4.6
O=C(Nc1cccc(S(=O)(=O)C(F)(F)F)c1)[C@H]1C[C@H](O)[C@@H](CO)O1	nt	nt	nt	5.1	-10.2	nt
C[C@H](CO)N1C[C@H](C)[C@@H](CN(C)Cc2ccc(C(=O)O)cc2)Oc2ccc(NS(=O)(=O)c3cn(C)cn3)cc2C1=O	-8.6	5.4	-8.9	-1.4	-3.5	-1.4
Oc1c(I)cc(Cl)c2cccnc12	55.0*	17.1	14.9	35.7*	14.5	-4.1
Cc1cc(C)c(C)c(S(=O)(=O)N2CCNC(=O)C2)c1C	nt	nt	nt	5.7	-3.4	nt
CC1(c2nc3ccccc3[nH]2)CCCC2=Nc3ccccc3CN21 (configuration not stated)	nt	nt	nt	-4.4	-8.5	nt
COc1cccc(/C=C/C(=O)OCC(=O)NC(=O)NC2CCCCC2)c1	13.1	14.6	-4.9	0.8	4.1	-7.8
C=C1C(=O)C=C2CN(C(=O)c3ccccc3)[C@@](Cc3ccc(F)cc3)(C(=O)OC)[C@@H]12	100.3*	37.4	79.3*	87.5*	75.7*	-10.0
CS(=O)(=O)N1CCN(C(=O)COc2ccccc2)CC1	-7.2	-4.2	0.2	-0.2	-2.5	-2.7
c1ccc(COc2ncnc3c2ncn3CCCNCC(c2ccccc2)c2ccccc2)cc1	nt	nt	nt	7.9	7.0	nt
O=C(O)c1cc(N=Nc2c(O)[nH]c3ccc([N+](=O)[O-])cc23)ccc1Cl	39.9	36.4	3.3	40.0*	10.5	-7.4

Screens: PubChem, several laboratories
